This note sets out measurements from ChEMBL document CHEMBL2434904, “Novel N-methylsulfonamide and retro-N-methylsulfonamide derivatives as 17β-hydroxysteroid dehydrogenase type 2 (17β-HSD2) inhibitors with good ADME-related physicochemical parameters” (Eur J Med Chem, 2013).

Structures are written as SMILES.

Series [1] addresses T1, 17-beta-hydroxysteroid dehydrogenase type 1 (Homo sapiens, UniProt P14061).
T1 sequence (P14061 whole entry): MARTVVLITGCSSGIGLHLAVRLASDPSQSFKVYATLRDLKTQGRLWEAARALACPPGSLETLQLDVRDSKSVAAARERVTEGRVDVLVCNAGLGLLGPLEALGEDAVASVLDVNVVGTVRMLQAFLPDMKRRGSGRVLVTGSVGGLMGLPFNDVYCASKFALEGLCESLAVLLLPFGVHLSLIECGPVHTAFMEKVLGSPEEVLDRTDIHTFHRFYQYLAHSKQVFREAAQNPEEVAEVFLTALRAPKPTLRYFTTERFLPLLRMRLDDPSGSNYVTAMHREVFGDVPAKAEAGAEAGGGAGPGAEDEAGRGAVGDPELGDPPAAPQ
Briefly: Inhibition of human placenta 17beta-HSD1 cytosolic fraction using unlabeled, [2,4,6,7-3H]-estrone as substrate after 10 mins by HPLC analysis in presence of NADH.

The target in series [2] is T2, 17-beta-hydroxysteroid dehydrogenase type 2 (Homo sapiens) (UniProt P37059).
T2 sequence (whole entry): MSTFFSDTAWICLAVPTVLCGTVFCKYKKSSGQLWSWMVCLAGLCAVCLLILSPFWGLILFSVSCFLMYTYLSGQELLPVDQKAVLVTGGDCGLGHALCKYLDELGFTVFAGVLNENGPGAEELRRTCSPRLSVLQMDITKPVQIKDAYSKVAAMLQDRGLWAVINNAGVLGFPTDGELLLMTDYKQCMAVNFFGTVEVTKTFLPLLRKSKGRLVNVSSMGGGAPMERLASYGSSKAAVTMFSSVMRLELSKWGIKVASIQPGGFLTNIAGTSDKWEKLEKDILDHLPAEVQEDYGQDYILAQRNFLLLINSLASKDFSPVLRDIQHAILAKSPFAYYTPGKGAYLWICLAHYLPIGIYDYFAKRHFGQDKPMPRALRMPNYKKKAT
The series can be described thus: Inhibition of human placenta 17beta-HSD2 microsomal fraction using unlabeled, [2,4,6,7-3H]-estradiol as substrate at 1 uM after 20 mins by HPLC analysis in presence of NAD+ relative to control. The essentials:
(§1)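 17β-HSD2 came from the human placental microsomal pellet after fractional centrifugation at 1000, 10,000 and 150,000 g. It was incubated at 37 °C with NAD⁺ and inhibitor in 50 mM phosphate buffer with 20% glycerol, 1 mM EDTA and 1% DMSO final. Unlabeled plus [³H]-E2 (500 nM final) was added, and the reaction was stopped with HgCl₂ after 20 min. After ether extraction, radio-flow detection gave % conversion = E1/(E1+E2). At least three independent experiments were run.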

The target in series [3] is T3, 17-beta-hydroxysteroid dehydrogenase type 1 (Homo sapiens) (UniProt P14061).
T3 sequence (whole entry): T1 sequence (P14061 whole entry)
Briefly: Inhibition of human placenta 17beta-HSD1 cytosolic fraction using unlabeled, [2,4,6,7-3H]-estrone as substrate at 1 uM after 10 mins by HPLC analysis in presence of NADH relative to control.

Series [4] in a line: Partition coefficient, log P of the compound. The class given is physicochemical. The following applies: octanol/water. The essentials: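 Experimental log P was measured on a SiriusT3 instrument. Calculated log P came from the GALAS method, which predicts from structurally similar molecules with known experimental data.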
The species entered for another series is Homo sapiens. Briefly: Selectivity factor, ratio of IC50 for human placenta 17beta-HSD1 cytosolic fraction to IC50 for human placenta 17beta-HSD2 microsomal fraction. A digest of the protocol:
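Selectivity factor is IC50(17β-HSD1, placental cytosolic, E1/NADH assay) divided by IC50(17β-HSD2, placental microsomal, E2/NAD⁺ assay). Both come from radiolabeled-substrate conversion assays at 37 °C with 500 nM substrate.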

The target of series [5] is T4, 17-beta-hydroxysteroid dehydrogenase type 2 (Homo sapiens, UniProt P37059).
T4 sequence (P37059 whole entry): T2 sequence (whole entry)
The series can be described thus: Inhibition of human placenta 17beta-HSD2 microsomal fraction using unlabeled, [2,4,6,7-3H]-estradiol as substrate after 20 mins by HPLC analysis in presence of NAD+. A digest of the protocol: as §1

Series [6] has as its target T4, 17-beta-hydroxysteroid dehydrogenase type 2. The series can be described thus: Inhibition of 17beta-HSD2 (unknown origin).

As for `CN(c1cccc(O)c1)S(=O)(=O)c1cccc(-c2cccc(O)c2)c1`, the IC50 (in general, the concentration that inhibits the measured activity by half) was determined as 1310 nM in series [1] and 540 nM in series [5]. For the same compound, the inhibition – broadly, the percentage by which the read-out fell short of the control – in series [2] came out at 68%; in series [3], 42%. Besides, the logP (as a rule, a log measure of how a compound divides between an organic and an aqueous phase) in series [4] is 4.34. Further, in the series filed under Homo sapiens, the Ratio IC50 turned out to be 2.

As for `COc1cccc(-c2cccc(C(=O)N(C)c3cccc(OC)c3)c2)c1`, the IC50 in series [1] is more than 60000 nM. Moreover, in the series listed under Homo sapiens, the Ratio IC50 is more than 115.

In the case of `CN(c1ccc(-c2cccc(O)c2)cc1)S(=O)(=O)c1cccc(O)c1`, the results for the IC50 in series [1] and in series [5] were 3280 nM and 511 nM, respectively. For the same compound, the inhibition worked out at 66% in series [2] and 22% in series [3]. Also, the logP in series [4] came out at 3.72. The Ratio IC50 in the series listed under Homo sapiens was determined as 6.

In the case of `CN1C(=O)C[C@@H](c2ccccc2F)[C@@H]1[C@@H](O)c1ccc(-c2ccccc2)cc1`, the IC50 in series [6] stood at 1020 nM.

Consider `CN1C(=O)C[C@@H](c2ccccc2F)[C@@H]1[C@@H](O)c1cccc(-c2ccccc2)c1`, for which it took 420 nM to reach half-maximal inhibition in series [6] (IC50).

Take `COc1ccc(-c2cccc(C(=O)N(C)Cc3cccc(OC)c3)c2)cc1`: in series [3], the inhibition stood at 3%.

Turning to `CN(c1cccc(-c2cccc(O)c2)c1)S(=O)(=O)c1cccc(O)c1`, the half-inhibitory concentration (IC50) in series [1] amounted to 427 nM; in series [5] it was 159 nM. Further, the inhibition in series [2] was found to be 88%; in series [3] it was 68%. In addition, the logP in series [4] worked out at 4.08. For the same compound, the Ratio IC50 in the series listed under Homo sapiens worked out at 3.
